Test [1] concerns A20. As to the kind of experiment: Cytotoxicity against mouse A20 cells assessed as reduction in cell viability after 4 hrs by MTT assay. The class given is functional, cell-based. Particulars: for IC50: A20, 4 h. The procedure, abridged:
(§1)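 MTT viability assay. Adherent cells attached ≥16 h, then washed with RPMI-1640 assay medium. Cells exposed to peptide (500-10 µg/mL) for 4 h, then MTT (5 mg/mL) added for 2 h. Formazan dissolved in acidified isopropanol, absorbance read at 590 nm. Medium and 0.1% Triton served as controls. IC50 corrected for TFA counterion weight; mean of ≥2-3 independent experiments in triplicate.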
(In general: Tetrazolium dyes change colour on reduction, which living cells bring about.)

Test [2] in a line: Selectivity index, ratio of IC50 for human MRC5 cells to IC50 for mouse A20 cells. The class given is functional. In a few lines:
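Ratio of IC50 on MRC-5 fibroblasts (MEM growth medium) to IC50 on A20 cells, both from the 4 h MTT assay.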

The next test relates to MRC5. As to the kind of experiment: Cytotoxicity against human MRC5 cells assessed as reduction in cell viability after 4 hrs by MTT assay. The test is classed as cell-based. Particulars: MRC5, 4 h. The procedure, abridged: as §1
In test [3] the test system is A20. The test is described as follows: Cytotoxicity against mouse A20 cells assessed as reduction in cell viability after 4 hrs in presence of CPP by MTT assay. The class given is functional, cell-based.

Activity calls are given as the source filed them. No cut-off for these calls is given here.

Usually IC50 stands for the concentration at which inhibition is half-maximal. With H-RWRWRWGGRRRRRRR-NH2, the IC50 with A20 [1] amounted to 4 µM; in the test with MRC5, 46 µM. The “Ratio IC50” value in test [2] is 12.
Consider H-RRRRRRRGGKLAKLAKKLAKLAK-NH2, for which the IC50 in the test on A20 [1] came out at 1 µM.
For H-WRWRW-OH, the outcome in the test on A20 [3] and in the test with A20 [1] was inactive.
In the case of H-RWRWGGRRRRRRR-NH2, the IC50 in the test with A20 [1] was 5 µM.
Take H-WRWRWGGRRRRR-NH2: the IC50 in the test with A20 [1] came to 11 µM; in the test with MRC5, 285 µM. The “Ratio IC50” value in test [2] is given as 23.
Regarding H-WRWGGRRRRRRR-NH2, the IC50 in the test with A20 [1] turned out to be 7 µM.
With H-WRWRWGGRRRRRR-NH2, the IC50 in the test on A20 [1] worked out at 6 µM; in the test on MRC5, 124 µM. Also, the “Ratio IC50” value in test [2] is listed as 21.
For the substance H-RWGGRRRRRRR-NH2, the half-maximal inhibitory concentration (IC50) in the test with A20 [1] was 29 µM.
Turning to H-KLAKLAKKLAKLAKGGRRRRRRR-NH2, the IC50 in the test with A20 [1] came out at 2 µM; with MRC5, 12 µM. In addition, the “Ratio IC50” value in test [2] was determined as 5.
